# Data reported in ChEMBL document CHEMBL3046702, “Herbicidal, plant growth inhibitory, and cytotoxic activities of bismuthines containing aromatic heterocycles” (J Agric Food Chem, 2003).
# Active and inactive are the calls of the source. The rule behind the calls is not given here.
# Tests used:
# [1] = test system: Radical scavenging activity; assay: Antioxidant activity assessed as DPPH free radical scavenging activity at 5 to 100 uM after 30 min by spectrophotometric analysis; format: functional
# In short: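 DPPH reduction by the compounds was read spectrophotometrically at 517 nm after 30 min. 100% DMSO served as the blank and quercetin as the reference scavenger.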
# [2] = test system: Lactuca sativa; assay: Herbicidal activity against Lactuca sativa var.Roman (lettuce) assessed as inhibition of seed germination after 48 hr; format: functional, organism-based; settings: read-out: I50
# [3] = test system: Trifolium pratense; assay: Herbicidal activity against Trifolium pratense var. Kenland (red clover) assessed as inhibition of seed respiration during germination after 72 hr by polarographic analysis; format: functional, organism-based
# In short: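 Red clover seeds were exposed to the bismuthines during germination, with respiration followed over the imbibition time. Values were taken at 72 h as the concentration giving 50% inhibition of seed respiration, using means of three experiments.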
# [4] = test system: Trifolium pratense; assay: Herbicidal activity against Trifolium pratense var. Kenland (red clover) assessed as inhibition of seed germination after 48 hr; format: functional, organism-based; settings: read-out: I50
# [5] = test system: Lolium multiflorum; assay: Herbicidal activity against Lolium multiflorum var. Gulf (Italian ryegrass) assessed as inhibition of seed germination after 48 hr; format: functional, organism-based; settings: read-out: I50
# [6] = test system: Artemia salina; assay: Toxicity in Artemia salina (brine shrimp) larvae assessed as mortality; format: organism-based; settings: in vivo
# In short: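 Brine shrimp lethality test on *Artemia salina* larvae, run across several concentrations up to a top level of 1000 µM. Mortality was scored at each concentration, and LC50 values in µM were derived from the concentration–mortality data.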
# [7] = test system: Phaseolus vulgaris; assay: Herbicidal activity against Phaseolus vulgaris assessed as inhibition of mitochondrial oxygen uptake; format: functional, organism-based; settings: read-out: I50
# [8] = test system: Lolium multiflorum; assay: Herbicidal activity against Lolium multiflorum var. Gulf (Italian ryegrass) seedlings assessed as root length rate at 10 uM after 48 hr relative to control; format: functional, organism-based
# In short: (§1)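 Italian ryegrass seedlings grown with 0, 0.5, 1, 3, 5, 7.5 or 10 µM of each bismuthine. Shoot and root lengths were measured at 48 h and expressed as a percentage of the average untreated control length.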
# [9] = test system: Lactuca sativa; assay: Herbicidal activity against Lactuca sativa var.Roman (lettuce) seedlings assessed as root length at 10 uM after 120 hr (reference value: 18 to 19 mm); format: functional, organism-based
# [10] = test system: Lactuca sativa; assay: Herbicidal activity against Lactuca sativa var.Roman (lettuce) seedlings assessed as seed germination rate at 10 uM after 48 hr relative to control; format: functional, organism-based
# [11] = test system: Lactuca sativa; assay: Herbicidal activity against Lactuca sativa var.Roman (lettuce) seedlings assessed as shoot length at 10 uM after 120 hr (reference value: 27 to 31 mm); format: functional, organism-based
# [12] = test system: Lactuca sativa; assay: Herbicidal activity against Lactuca sativa var.Roman (lettuce) seedlings assessed as seed germination rate at 1 uM after 48 hr relative to control; format: functional, organism-based
# [13] = test system: Trifolium pratense; assay: Herbicidal activity against Trifolium pratense var. Kenland (red clover) seedlings assessed as partial inhibition of hypocotyle growth up to 15 uM after 48 hr; format: functional, organism-based
# [14] = test system: Lactuca sativa; assay: Herbicidal activity against Lactuca sativa var.Roman (lettuce) seedlings assessed as root length at 50 uM after 120 hr (reference value: 18 to 19 mm); format: functional, organism-based
# [15] = test system: Lactuca sativa; assay: Herbicidal activity against Lactuca sativa var.Roman (lettuce) seedlings assessed as root length at 75 uM after 120 hr (reference value: 18 to 19 mm); format: functional, organism-based
# [16] = test system: Lolium multiflorum; assay: Herbicidal activity against Lolium multiflorum var. Gulf (Italian ryegrass) seedlings assessed as root length rate at 1 uM after 48 hr relative to control; format: functional, organism-based; in short: as §1
# [17] = test system: Lolium multiflorum; assay: Herbicidal activity against Lolium multiflorum var. Gulf (Italian ryegrass) seedlings assessed as root length rate at 3 uM after 48 hr relative to control; format: functional, organism-based; in short: as §1
# [18] = test system: Lactuca sativa; assay: Herbicidal activity against Lactuca sativa var.Roman (lettuce) seedlings assessed as root length at 25 uM after 120 hr (reference value: 18 to 19 mm); format: functional, organism-based
# [19] = test system: Lactuca sativa; assay: Herbicidal activity against Lactuca sativa var.Roman (lettuce) seedlings assessed as seed germination rate at 7.5 uM after 48 hr relative to control; format: functional, organism-based
# [20] = test system: Lolium multiflorum; assay: Herbicidal activity against Lolium multiflorum var. Gulf (Italian ryegrass) seedlings assessed as shoot length rate at 3 uM after 48 hr relative to control; format: functional, organism-based; in short: as §1
# [21] = test system: Lolium multiflorum; assay: Herbicidal activity against Lolium multiflorum var. Gulf (Italian ryegrass) seedlings assessed as shoot length rate at 0.5 uM after 48 hr relative to control; format: functional, organism-based; in short: as §1
# [22] = test system: Lolium multiflorum; assay: Herbicidal activity against Lolium multiflorum var. Gulf (Italian ryegrass) seedlings assessed as root length rate at 5 uM after 48 hr relative to control; format: functional, organism-based; in short: as §1
# [23] = test system: Lactuca sativa; assay: Herbicidal activity against Lactuca sativa var.Roman (lettuce) seedlings assessed as inhibition of seed germination at 5 uM after 48 hr; format: functional, organism-based
# [24] = test system: Lactuca sativa; assay: Herbicidal activity against Lactuca sativa var.Roman (lettuce) seedlings assessed as seed germination rate at 0.5 uM after 48 hr relative to control; format: functional, organism-based
# [25] = test system: Lolium multiflorum; assay: Herbicidal activity against Lolium multiflorum var. Gulf (Italian ryegrass) seedlings assessed as shoot length rate at 5 uM after 48 hr relative to control; format: functional, organism-based; in short: as §1
# [26] = test system: Lolium multiflorum; assay: Herbicidal activity against Lolium multiflorum var. Gulf (Italian ryegrass) seedlings assessed as shoot length rate at 1 uM after 48 hr relative to control; format: functional, organism-based; in short: as §1
# [27] = test system: Lactuca sativa; assay: Herbicidal activity against Lactuca sativa var.Roman (lettuce) seedlings assessed as shoot length at 5 uM after 120 hr (reference value: 27 to 31 mm); format: functional, organism-based
# [28] = test system: Lolium multiflorum; assay: Herbicidal activity against Lolium multiflorum var. Gulf (Italian ryegrass) assessed as inhibition of seed respiration during germination after 72 hr by polarographic analysis; format: functional, organism-based
# [29] = test system: Radical scavenging activity; assay: Antioxidant activity assessed as DPPH free radical scavenging activity at 5 to 100 uM after 30 min by TLC autographic assay; format: functional
# [30] = test system: Lactuca sativa; assay: Herbicidal activity against Lactuca sativa var.Roman (lettuce) seedlings assessed as seed germination rate at 5 uM after 48 hr relative to control; format: functional, organism-based
# [31] = test system: Lactuca sativa; assay: Herbicidal activity against Lactuca sativa var.Roman (lettuce) seedlings assessed as partial inhibition of hypocotyle growth up to 10 uM after 48 hr; format: functional, organism-based
# [32] = test system: Lolium multiflorum; assay: Herbicidal activity against Lolium multiflorum var. Gulf (Italian ryegrass) seedlings assessed as shoot length rate at 10 uM after 48 hr relative to control; format: functional, organism-based; in short: as §1
# [33] = test system: Lactuca sativa; assay: Herbicidal activity against Lactuca sativa var.Roman (lettuce) seedlings assessed as seed germination rate at 3 uM after 48 hr relative to control; format: functional, organism-based
# [34] = test system: Lactuca sativa; assay: Herbicidal activity against Lactuca sativa var.Roman (lettuce) seedlings assessed as shoot length at 75 uM after 120 hr (reference value: 27 to 31 mm); format: functional, organism-based
# [35] = test system: Lolium multiflorum; assay: Herbicidal activity against Lolium multiflorum var. Gulf (Italian ryegrass) seedlings assessed as shoot length rate at 7.5 uM after 48 hr relative to control; format: functional, organism-based; in short: as §1
# [36] = test system: Physalis ixocarpa; assay: Herbicidal activity against Physalis ixocarpa assessed as inhibition of seed respiration during germination after 72 hr by polarographic analysis; format: functional, organism-based
# [37] = test system: Lactuca sativa; assay: Herbicidal activity against Lactuca sativa var.Roman (lettuce) seedlings assessed as growth inhibition at 5 uM after 120 hr; format: functional, organism-based
# [38] = test system: Lolium multiflorum; assay: Herbicidal activity against Lolium multiflorum var. Gulf (Italian ryegrass) seedlings assessed as root length rate at 0.5 uM after 48 hr relative to control; format: functional, organism-based; in short: as §1
# [39] = test system: Lolium multiflorum; assay: Herbicidal activity against Lolium multiflorum var. Gulf (Italian ryegrass) seedlings assessed as root length rate at 7.5 uM after 48 hr relative to control; format: functional, organism-based; in short: as §1
# [40] = test system: Lactuca sativa; assay: Herbicidal activity against Lactuca sativa var.Roman (lettuce) seedlings assessed as root length at 5 uM after 120 hr (reference value: 18 to 19 mm); format: functional, organism-based
molecule,measurement,setting,value
O=c1c(O)c(-c2ccc(O)c(O)c2)oc2cc(O)cc(O)c12,Activity,[1],Active
TRIS(1-METHYL-2-PYRROLYL)BISMUTH [listing 1 of 2 here],IC50,[2],34 µM
same,IC50,[3]; read-out: I50,8.4 µM
same,IC50,[4],7.5 µM
same,IC50,[5],33.8 µM
same,LC50,[6],638 µM
same,IC50,[7],17.1 µM
TRIS(1-METHYL-2-PYRROLYL)BISMUTH [listing 2 of 2 here],Activity,[8],34%
same,Activity,[9],11 mm
same,Activity,[10],60%
same,Activity,[11],9 mm
same,Activity,[1],Active
same,Activity,[12],85%
same,growth inhibition (GI),[13],Active
same,Activity,[14],0 mm
same,Activity,[15],0 mm
same,Activity,[16],78%
same,Activity,[17],76%
same,Activity,[18],0 mm
same,Activity,[19],65%
same,Activity,[20],82%
same,Activity,[21],93%
same,inhibition,[3],Dose-dependent effect
same,Activity,[22],46%
same,inhibition,[23],Active
same,Activity,[24],85%
same,Activity,[25],66%
same,Activity,[26],84%
same,Activity,[27],29 mm
same,inhibition,[28],inactive
same,Activity,[29],inactive
same,Activity,[30],76%
same,growth inhibition (GI),[31],Active
same,Activity,[32],28%
same,Activity,[33],80%
same,Activity,[34],0 mm
same,Activity,[35],64%
same,inhibition,[36],Active
same,inhibition,[37],30%
same,Activity,[38],112%
same,Activity,[39],60%
same,Activity,[40],30 mm
